Source: PubChem
pPAFAH inh: pPAFAH enzyme inhibitors, primary screen, biochemical, fluorescence polarization, human | Platelet-activating factor acetylhydrolase (Homo sapiens), Q13093 | recombinant pPAFAH, FP-rhodamine probe fluorescence polarization | inhibition, % at 3.39 µM | hit rate 1.5% among 330,000;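 active = inhibition above the mean inhibition across the screen plus 3 SD, cut at about 25% in these data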;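 note: inhibitors block binding of the rhodamine activity-based probe so polarization drops; 0% = enzyme with DMSO and 100% = wells lacking pPAFAH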
PAFAH1B3 inh: PAFAH1B3 enzyme inhibitors, primary screen, biochemical, fluorescence polarization, human | inhibition, % at 3.39 µM | Platelet-activating factor acetylhydrolase IB subunit alpha1 (Homo sapiens), Q15102 | hit rate 0.28% among 340,000 | recombinant PAFAH1B3, FP-rhodamine probe | AID 492972, 2010;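 active = inhibition above the screen-wide average of all tested compounds plus 3 SD, cut at about 25% in these data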;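 note: 0% = enzyme with DMSO only and 100% = wells lacking PAFAH1B3 protein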
Target sequence (Q15102 whole entry, looked up): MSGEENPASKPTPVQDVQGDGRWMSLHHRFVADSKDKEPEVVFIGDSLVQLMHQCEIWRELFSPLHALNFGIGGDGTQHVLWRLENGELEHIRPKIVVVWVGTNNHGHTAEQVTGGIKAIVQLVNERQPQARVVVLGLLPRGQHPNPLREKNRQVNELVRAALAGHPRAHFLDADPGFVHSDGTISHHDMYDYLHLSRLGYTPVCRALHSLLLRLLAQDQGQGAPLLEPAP
PAFAH1B2 FP inh: PAFAH1B2 enzyme inhibitors, primary screen, biochemical, fluorescence polarization, human; recombinant PAFAH1B2, FP-rhodamine activity probe; inhibition, % at 3.39 µM; hit rate 1.2% among 340,000;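 active = inhibition above the mean of all tested compounds plus 3 SD, cut at about 24% in these data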;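 note: 0% = enzyme with DMSO and 100% = wells lacking PAFAH1B2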
ASAP1 inh: inhibitors of human ASAP1 ArfGAP activity, primary screen, biochemical, fluorescence polarization; hit rate 0.19% among 360,000; AID 624377, 2012; ASAP1-stimulated ARF1 GTP hydrolysis, GDP FP detection; inhibition, % at 16.5 µM; Arf-GAP with SH3 domain, ANK repeat and PH domain-containing protein 1 (Homo sapiens), …; in the data active = inhibition above about 25%;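 note: 0% = vehicle with enzyme and substrate and 100% = no enzyme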
Target sequence (Q9ULH1 325-724 limits assumed): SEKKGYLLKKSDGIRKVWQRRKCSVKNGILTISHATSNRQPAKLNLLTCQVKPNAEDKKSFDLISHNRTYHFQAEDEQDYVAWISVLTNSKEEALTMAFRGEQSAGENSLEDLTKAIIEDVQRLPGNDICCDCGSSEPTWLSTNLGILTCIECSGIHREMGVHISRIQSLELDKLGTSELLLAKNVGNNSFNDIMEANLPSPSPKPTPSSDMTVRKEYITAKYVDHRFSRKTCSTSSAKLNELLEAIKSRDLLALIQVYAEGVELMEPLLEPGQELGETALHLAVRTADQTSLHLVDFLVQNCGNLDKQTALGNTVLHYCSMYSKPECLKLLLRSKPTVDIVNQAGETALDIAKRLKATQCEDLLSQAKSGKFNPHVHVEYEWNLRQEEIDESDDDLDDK
PAFAH2 FP inh: PAFAH2 enzyme inhibitors, primary screen, biochemical, fluorescence polarization, human. Platelet-activating factor acetylhydrolase 2, cytoplasmic (Homo sapiens), Q99487. recombinant PAFAH2, FP-rhodamine activity probe. inhibition, % at 3.39 µM. hit rate 0.99% among 340,000;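 active = inhibition above the mean over all tested compounds plus 3 SD, cut at about 30% in these data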;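 note: inhibitors block probe labeling of enzyme so polarization drops; 0% = enzyme with DMSO and 100% = wells lacking PAFAH2 protein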
ARFGAP1 inhibitor: inhibitors of rat ARFGAP1 GAP activity, primary screen, biochemical, fluorescence polarization, GDP tracer; AID 651572, 2012; hit rate 0.26% among 360,000; inhibition, % at 16.5 µM; Arfgap1-stimulated ARF1 GTP hydrolysis, GDP FP detection;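 active = inhibition above a per-plate limit, mean inhibition of low control wells plus 3 SD, cut at about 25% in these data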;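 note: 0% = DMSO wells with enzyme and 100% = wells lacking Arfgap1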
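Assay system: Rat Arfgap1 GAP domain (His6, aa 1-136), purified enzyme | Buffer or medium: HEPES 25 mM pH 7.5, NaCl 150 mM, MgCl2, DTT | Schedule: GTP hydrolysis reaction 2 h at 25 °C | Signal: FP of antibody-bound GDP Alexa 633 tracer, ex 620/em 688 nm | Measure: Percent inhibition of Arfgap1-stimulated GTP hydrolysis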
ASAP1 GAP conf: ASAP1 GAP activity inhibitors, confirmation, biochemical, fluorescence polarization, human, triplicate; hit rate 37% among 620; shares compounds with ASAP1 inh; inhibition, % at 16.5 µM; ASAP1-stimulated Arf1 GTPase, GDP fluorescence polarization;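 active = mean inhibition over triplicates exceeds the hit threshold derived for the earlier primary screening run, cut at about 25% in these data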
An asterisk follows results filed as active; nt = no result given. In the library only some 2.7% were active in any assay of this set; here they are far more common.

SMILES	pPAFAH inh	PAFAH1B3 inh	PAFAH1B2 FP inh	ASAP1 inh	PAFAH2 FP inh	ARFGAP1 inhibitor	ASAP1 GAP conf
O=C(CCC1CCCN(C(=O)Cc2cccc(F)c2)C1)N1CCN(c2ccccn2)CC1 (stereo not drawn)	5.7	3.7	-1.7	-0.7	6.7	-4.5	nt
O=C(Nc1c(-c2ccc3c(c2)OCO3)[nH][nH]c1=O)c1ccccc1	nt	nt	nt	30.3*	nt	15.1	10.8
COc1cc(N)c2ncccc2c1Br	nt	11.2	1.5	27.7*	9.2	15.2	11.2
CC(C)c1csc(CN2CCC(n3nccc3NC(=O)Cc3ccccc3)CC2)n1	-2.9	0.7	4.3	1.7	4.6	0.7	nt
Nc1ccc2c(c1)C(=NO)c1cc([N+](=O)[O-])ccc1-2	nt	-5.3	-2.1	25.9*	-5.1	-4.9	18.2
CN(Cc1cccc(Cl)c1Cl)C(=O)CCNC(=O)c1ccco1	0.3	7.5	1.9	29.1*	-9.2	-3.8	1.2
O=C(NCC[C@@H]1CC[C@@H](NS(=O)(=O)Cc2ccccc2)[C@@H](CO)O1)C1CC1	nt	nt	nt	25.7*	nt	1.8	-1.1
Cc1ccc(C(=O)N2CCCC2)cc1Br	-5.0	2.4	2.5	25.7*	-12.0	5.9	-0.2
Nc1ccc(O)c2c(=O)cc(-c3ccccc3Cl)oc12	19.2	-10.0	-1.4	28.4*	1.5	0.5	13.0
CC(Oc1ccccc1)C(=O)N1CCC2(CC1)Oc1ccc(F)cc1C(=O)C21CC(c2cccnc2)=NO1 (stereo not drawn)	6.7	6.2	-4.9	25.8*	-3.2	15.3	4.7
CCOc1cc2c(C#N)c(N(CC)CC)nc(N)c2c(N)n1	7.4	-3.0	12.3	33.1*	-1.5	19.7	8.7
O=C(Nc1ccc(NC(=S)NC(=O)c2ccco2)cc1)c1ccc(Br)cc1	nt	nt	nt	58.4*	nt	9.8	161.2*
CSc1cccc(NC(=O)OC2CCCCCCCCCCC2)c1	-0.2	-3.2	1.1	2.1	-11.1	-0.2	nt
CCOC(=O)C1=C(C(=O)OCC)C2N(Cc3ccc(C(F)(F)F)cc3)c3ccccc3[C@@]23C[C@@H](C(=O)OC)N(S(=O)(=O)c2ccc(OC)cc2)C3=N1 (stereo partly drawn)	nt	nt	nt	9.6	nt	5.3	nt
O=C(NCCCN1CCOCC1)C(=O)NCC1OCCN1S(=O)(=O)c1ccc(Cl)cc1 (stereo not drawn)	nt	nt	nt	-7.3	nt	-11.0	nt
CC1=[N+](C)c2c(ccc3cccnc23)C1(C)C	nt	-147.5	-100.3	50.9*	-93.3	70.5*	31.8*
c1ccc(COCCc2cn(Cc3ccccc3)c3ccccc23)cc1	nt	nt	nt	7.7	nt	-0.5	nt
COCCNC(=S)N=Nc1c(O)[nH]c2ccc([N+](=O)[O-])cc12	0.4	1.3	-0.8	29.6*	3.9	2.0	41.0*
CC(=O)c1ccc(S(=O)(=O)NCC(=O)N2CCN(C/C=C/c3ccccc3)CC2)cc1	5.3	4.4	2.1	28.3*	-6.1	-2.5	0.7
O=C(Nc1ccc2c(c1)OCCO2)C(c1ccncc1)n1c(=O)c(-c2cc3ccccc3[nH]2)nc2ccccc21 (stereo not drawn)	nt	nt	nt	32.6*	nt	7.7	15.9
COc1ccc(CNC(=O)COC(=O)C2CC2C)cc1OC (stereo not drawn)	0.4	4.6	2.7	-0.3	8.4	6.9	nt
Clc1ccc(Nc2nnc(-c3ccc4c(c3)OCO4)o2)cc1	nt	nt	nt	-0.2	nt	3.9	nt
COCCN1C(=O)CCC1(C)C(=O)NC1CCCCC1 (stereo not drawn)	nt	nt	nt	0.3	nt	-0.2	nt
CCc1cc2c(=O)[nH]c(-c3ccncc3)nc2s1	-0.9	-3.5	4.5	-15.1	-4.3	-2.9	nt
O=C(COC(=O)c1ccc2c(c1)C(=O)N(c1cccc3ncccc13)C2=O)c1ccc(Cl)cc1	0.6	0.2	2.0	145.2*	3.3	4.2	177.2*
SMILES	pPAFAH inh	PAFAH1B3 inh	PAFAH1B2 FP inh	ASAP1 inh	PAFAH2 FP inh	ARFGAP1 inhibitor	ASAP1 GAP conf
COc1ccc(Br)cc1C(=O)Nc1cccc(-c2nnc(-c3ccco3)o2)c1	1.6	-12.3	-10.5	72.5*	8.5	3.5	37.3*
CCc1cc2c(nc1CC)CCCN2S(=O)(=O)c1ccc(C)cc1	nt	nt	nt	6.2	nt	-2.5	nt
CC[C@H](NC(=O)[C@@H](Cc1ccccc1)NC(=O)[C@H]1O[C@@H](n2cnc3c(=O)[nH]c(N)nc32)[C@H](O)[C@@H]1O)c1ccccc1	nt	nt	nt	-3.7	nt	-2.8	nt
Cc1nc2ccc(C(=O)NCCCn3ccnc3)cn2c1N(C)C(=O)CCc1ccccc1	nt	nt	nt	-23.5	nt	0.2	nt
COC(=O)c1ccc2nc(-c3ccc(Cl)cc3)c(Cc3cccc(Cl)c3)n2c1	nt	nt	nt	5.8	nt	10.4	nt
Cc1cc(C(=O)OCC(=O)Nc2cc(S(=O)(=O)N(C)C)ccc2C)c(C)o1	5.4	nt	nt	5.4	nt	-1.4	nt
OC[C@@H]1CN(Cc2ccc(Cl)cc2)C[C@H](n2cnc3c(Nc4ccccc4)ncnc32)O1	nt	nt	nt	-3.3	nt	6.2	nt
COc1ccc2c(c1OC)C(=O)OC2CC(=O)c1ccc(O)c(O)c1 (stereo not drawn)	5.0	14.7	3.8	144.3*	12.6	-9.6	-0.6
Nc1c(C(=O)NCc2ccc3c(c2)OCO3)c2nc3ccccc3nc2n1CCCN1CCOCC1	24.1	13.8	0.7	34.4*	3.8	17.1	9.6
COc1ccc2c(c1OC)C(=O)OC2CC(=O)c1ccc(O)cc1 (stereo not drawn)	3.0	1.3	-0.8	-2.8	7.1	-1.2	nt
Cn1nccc1C(=O)OCC(=O)Nc1ccc(S(N)(=O)=O)cc1	0.2	-2.6	3.4	-3.6	-3.8	-12.1	nt
CCCNC(=O)Nc1cc(S(=O)(=O)CC)ccc1O	7.7	3.3	-2.5	-7.0	2.3	3.2	nt
O=C(COC(=O)C12CC3CC(CC(C3)C1)C2)NCCc1ccccc1	9.6	-2.0	13.4	2.0	21.1	4.2	nt
COc1cccc(/C=C/c2nc(C#N)c(NCC(C)C)o2)c1	14.8	4.4	3.0	29.0*	9.8	0.9	15.3
CC1N(O)C(c2ccc(Cl)cc2Cl)N(O)C1(C)C (stereo not drawn)	-0.2	3.8	2.3	25.1*	-6.2	5.1	4.7
COc1ccc(NC(=O)C2=CC(c3ccc(C)cc3)=NS(=O)(=O)N2C)cc1OC	10.1	-3.7	3.6	25.1*	-5.5	2.7	13.3
